This note sets out measurements from ChEMBL document CHEMBL1127559, “Syntheses and anticholinesterase activity of tetrahydrobenzazepine carbamates” (J Med Chem, 1994).

One data set concerns the target Acetylcholinesterase (Homo sapiens, UniProt P22303). In words: In vitro inhibitory activity against human acetylcholinesterase. Format: functional.
The species entered for data set [1] is Mus musculus. Briefly: Minimal dose to produce side effects was determined for salivation. Format: functional. The gist of the method: (§1)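 Mice fasted overnight, dosed ip or po at 10 mL/kg and housed singly in novel cages. Salivation, tremor and diarrhea each scored on a 5-point scale at 15, 30 and 60 min post-dose. Value is the minimal dose producing the sign.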

Data set [2] in a line: Lethal dose was measured at 24 hour in mice following intraperitoneal administration. To be noted: mouse, in vivo, ip. The data set is classed as toxicity, organism-based. The gist of the method: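 Mice fasted overnight and dosed ip at 10 mL/kg, then housed singly in novel cages. Lethality scored over 24 h using at least four dose levels with nine animals per dose. LD50 calculated by Spearman-Karber.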

The species entered for data set [3] is Mus musculus. In words: Minimal dose to produce side effects was determined for tremor. The data set is classed as functional. The gist of the method: as §1
The species entered for data set [4] is Mus musculus. In words: Minimal dose to produce side effects was determined for diarrhea. Format: functional. The gist of the method:
as §1

The species entered for data set [5] is Mus musculus. Briefly: Minimal dose to produce side effects was determined for salivation in mice. Format: functional. The essentials: as §1
For data set [6], the species on record is Mus musculus. Briefly: Minimal dose to produce side effects was determined for diarrhea in mice. The data set is classed as functional. The essentials:
as §1

Data set [7] is filed under the species Mus musculus. Briefly: Minimal dose to produce side effects was determined for tremor in mice. Format: functional. The essentials: as §1

Acetylcholinesterase, sequence (P22303 whole entry): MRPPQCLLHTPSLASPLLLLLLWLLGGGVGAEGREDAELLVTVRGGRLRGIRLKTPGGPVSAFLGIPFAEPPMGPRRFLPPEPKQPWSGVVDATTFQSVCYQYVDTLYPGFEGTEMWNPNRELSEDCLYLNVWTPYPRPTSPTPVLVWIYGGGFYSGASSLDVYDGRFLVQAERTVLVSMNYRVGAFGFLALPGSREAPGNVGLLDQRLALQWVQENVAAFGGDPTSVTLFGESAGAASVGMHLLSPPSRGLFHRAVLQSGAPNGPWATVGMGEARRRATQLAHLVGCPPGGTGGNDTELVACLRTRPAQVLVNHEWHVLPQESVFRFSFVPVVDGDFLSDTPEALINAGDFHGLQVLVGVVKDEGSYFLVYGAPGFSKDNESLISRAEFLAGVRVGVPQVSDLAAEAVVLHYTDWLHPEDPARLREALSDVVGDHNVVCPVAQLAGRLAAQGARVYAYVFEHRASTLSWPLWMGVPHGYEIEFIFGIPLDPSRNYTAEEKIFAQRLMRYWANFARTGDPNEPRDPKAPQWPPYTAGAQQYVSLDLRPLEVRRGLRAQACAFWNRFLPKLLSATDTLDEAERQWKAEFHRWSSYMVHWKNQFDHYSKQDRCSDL

On to `CCCCNC(=O)Oc1ccc2c(c1)C1CCN(CC)C2C1` (stereo unspecified), for which, at Acetylcholinesterase, the IC50 (usually the concentration needed to halve the response being measured) was 206 nM.

Take `CCCCCCCNC(=O)Oc1ccc2c(c1)C1CCN(C)C2C1` (stereo unspecified): the Dose in the data set listed under Mus musculus [1] and in the data set listed under Mus musculus [3] was 10 mg/kg each time. Further, the LD50 (commonly the dose expected to kill half of the subjects tested) at 24 h in data set [2] came to 18 mg/kg. The molecule further returned an IC50 against Acetylcholinesterase of 143 nM.

Regarding `CCCCCCCNC(=O)Oc1ccc2c(c1)[C@]1(C)CCN(C)[C@@H]1N2C` [EPTASTIGMINE], the results for the Dose in the data set filed under Mus musculus [1], in the data set filed under Mus musculus [3] and in the data set listed under Mus musculus [4] were 10 mg/kg, 10 mg/kg and 1.8 mg/kg, respectively.

On to `CCCCCCNC(=O)Oc1ccc2c(c1)[C@]1(C)CCN(CC)[C@@H]1C2`, for which the Dose in the data set listed under Mus musculus [1] turned out to be 3.2 mg/kg; in the data set listed under Mus musculus [3], 3.2 mg/kg; in the data set listed under Mus musculus [4] it was 1.8 mg/kg. The molecule also had an LD50 at 24 h in data set [2] of 4 mg/kg.

For the molecule `CCCCCCCNC(=O)Oc1ccc2c(c1)C1CCN(CC)C2C1` (stereo unspecified), the Dose in the data set filed under Mus musculus [1] was determined as 17.8 mg/kg; in the data set listed under Mus musculus [3], 17.8 mg/kg; in the data set listed under Mus musculus [4], 3.2 mg/kg. In addition, the LD50 at 24 h in data set [2] came out at 22 mg/kg. The molecule also returned a concentration for half-maximal inhibition (IC50) against Acetylcholinesterase of 169 nM.

For the molecule `CCCCCCNC(=O)Oc1ccc2c(c1)C1CCN(C)C2C1` (stereo unspecified), the Dose in the data set filed under Mus musculus [1] worked out at 5.6 mg/kg; in the data set filed under Mus musculus [3] it was 3.2 mg/kg. In data set [2], this molecule came in with a median lethal dose (LD50) at 24 h of 6 mg/kg.

As to `CCCCCCNC(=O)Oc1ccc2c(c1)C1(C)CCN(CC)C2C1` (stereo unspecified), in data set [2], the LD50 at 24 h is 9 mg/kg. The IC50 at Acetylcholinesterase was 133 nM.

For `CNC(=O)Oc1ccc2c(c1)[C@]1(C)CCN(C)[C@@H]1N2C` [PHYSOSTIGMINE], the Dose in the data set filed under Mus musculus [5], in the data set filed under Mus musculus [6] and in the data set filed under Mus musculus [7] was 0.32 mg/kg in each case.

`CCCCCCNC(=O)Oc1ccc2c(c1)C1CCN(CC)C2C1` (stereo unspecified): the Dose was 3.2 mg/kg in the data set listed under Mus musculus [1], 3.2 mg/kg in the data set filed under Mus musculus [3] and 1.8 mg/kg in the data set listed under Mus musculus [4]. The molecule further showed an LD50 at 24 h in data set [2] of 9 mg/kg. For the same molecule, on Acetylcholinesterase, the half-inhibitory concentration (IC50) was 125 nM.

The molecule `CCN1CCC2CC1c1ccc(OC(=O)NC)cc12` (stereo unspecified) showed an LD50 at 24 h in data set [2] of 1 mg/kg. The molecule further came in with an IC50 against Acetylcholinesterase of 171 nM.

`CCCCCCCNC(=O)Oc1ccc2c(c1)C1(C)CCN(CC)C2C1` (stereo unspecified): in data set [2], the LD50 at 24 h turned out to be 4 mg/kg. Further, the Dose in the data set filed under Mus musculus [3] worked out at 1.8 mg/kg; in the data set listed under Mus musculus [4], 1 mg/kg. The IC50 against Acetylcholinesterase was 159 nM.
